Source: ChEMBL document CHEMBL1126283, “Thromboxane receptor antagonism combined with thromboxane synthase inhibition. 4. 8-[[(4-Chlorophenyl)sulfonyl]amino]-4-(3-(3-pyridinyl) propyl)octanoic acid and analogs” (J Med Chem, 1992)

Species on record: Cavia porcellus
Experiment: Inhibition of bronchoconstriction in guinea pigs
Format: functional
Settings: Lung
Procedure, shortened: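 Guinea pigs with cannulated trachea, ventilated at 40 strokes/min, given succinylcholine (1.0 mg/kg). Arachidonic acid priming dose 0.25 mg/kg iv, then 0.5 mg/kg iv. Test compound was then given as an iv bolus, with a 0.5 mg/kg AA challenge 5 min later. Peak insufflation pressure expressed as % of control. Five doses (0.1-1000 µg/kg), 6-8 animals per dose, ED50 derived.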

| Compound | ED50 |
| --- | --- |
| O=C(O)CCCCO/N=C(/c1cccnc1)c1cccc(C(F)(F)F)c1 [RIDOGREL] | 0.0483 mg/kg |

The compounds below were run on Cavia porcellus (assay: Ex vivo inhibition of U-46,619-induced aggregation of guinea pig platelets after peroral administration of 10 mg/kg dose at 1 hr time). Settings: route oral.
Format: functional
Procedure, shortened: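 Fasted (12-16 h) male Hartley guinea pigs (350-400 g), 3-6 per group, dosed orally in a 3% fortified cornstarch suspension vehicle. At 1 h (or 6 h), animals under methoxyflurane anaesthesia were bled by cardiac puncture into citrate (0.0129 M final). PRP (500g, 7 min) was stirred 1 min at 37 °C, then U 46619 added. Result reported as EC50 drug-treated / EC50 vehicle.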

| Compound | Concentration ratio |
| --- | --- |
| CCOC(=O)CCC(CCCCNS(=O)(=O)c1ccc(Cl)cc1)CCCc1cccnc1 (stereo unspecified) | 3 |
| O=C(O)COC(CCCCNS(=O)(=O)c1ccc(Cl)cc1)CCCc1cccnc1 (stereo unspecified) | 2.6 |
| O=C(O)CCCCO/N=C(/c1cccnc1)c1cccc(C(F)(F)F)c1 [RIDOGREL] | 5.6 |

Species on record: Homo sapiens
Experiment: In vitro inhibition of U 46619 induced aggregation of washed platelets(WP)
Settings: not given
Procedure, shortened: (§1)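 Antagonism of aggregation induced by the PGH2/TxA2 mimetic U 46619, run in human washed platelets (WP) and in platelet-rich plasma (PRP); IC50 reported. Values come from one or two determinations.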

| IC50 | Compound |
| --- | --- |
| 9300 nM | O=C(O)C(CCCCNS(=O)(=O)c1ccc(Cl)cc1)CCCc1cccnc1 (stereo unspecified) |

Species on record: Homo sapiens
Experiment: Evaluated in vitro for the inhibition of U 46619 induced aggregation of platelet-rich plasma
Settings: not given
Procedure, shortened: as §1

| IC50 | Compound |
| --- | --- |
| 770 nM | O=C(O)/C=C/C(CCCCNS(=O)(=O)c1ccc(Cl)cc1)CCCc1cccnc1 (stereo unspecified) |
| 2800 nM | O=C(O)CCC(CCCCNS(=O)(=O)c1ccc2ccccc2c1)CCCc1cccnc1 (stereo unspecified) |
| > 30000 nM | O=C(O)CCC(CCCCNS(=O)(=O)c1ccc(F)cc1)CCCc1cccnc1 (stereo unspecified) |
| 4860 nM | Cc1ccncc1CCCC(CCCCNS(=O)(=O)c1ccc(Cl)cc1)CCC(=O)O (stereo unspecified) |
| 2000 nM | [N-]=[N+]=Nc1ccc(S(=O)(=O)NCCCCC(CCCc2cccnc2)CCC(=O)O)cc1 (stereo unspecified) |
| 610 nM | O=C(O)CCC(CCCCNS(=O)(=O)c1ccc(C(F)(F)F)cc1)CCCc1cccnc1 (stereo unspecified) |
| 1600 nM | O=C(O)COC(CCCCNS(=O)(=O)c1ccc(Cl)cc1)CCCc1cccnc1 (stereo unspecified) |
| 1340 nM | COc1ccc(S(=O)(=O)NCCCCC(CCCc2cccnc2)CCC(=O)O)cc1 (stereo unspecified) |

Species on record: Homo sapiens
Experiment: In vitro inhibition of U 46619 induced aggregation of washed platelets
Settings: not given
Procedure, shortened: as §1

| IC50 | Compound |
| --- | --- |
| 70 nM | O=C(O)/C=C/C(CCCCNS(=O)(=O)c1ccc(Cl)cc1)CCCc1cccnc1 (stereo unspecified) |
| 2360 nM | O=S(=O)(NCCCCC(CCCO)CCCc1cccnc1)c1ccc(Cl)cc1 (stereo unspecified) |
| > 10000 nM | NC(=O)CCC(CCCCNS(=O)(=O)c1ccc(Cl)cc1)CCCc1cccnc1 (stereo unspecified) |
| 240 nM | O=C(O)CCC(CCCCNS(=O)(=O)c1ccc2ccccc2c1)CCCc1cccnc1 (stereo unspecified) |
| 108 nM | O=C(O)CCC(CCCCNS(=O)(=O)c1ccc(F)cc1)CCCc1cccnc1 (stereo unspecified) |
| 6 nM | Cc1ccncc1CCCC(CCCCNS(=O)(=O)c1ccc(Cl)cc1)CCC(=O)O (stereo unspecified) |
| 35 nM | [N-]=[N+]=Nc1ccc(S(=O)(=O)NCCCCC(CCCc2cccnc2)CCC(=O)O)cc1 (stereo unspecified) |
| > 10000 nM | CS(=O)(=O)c1ccc(S(=O)(=O)NCCCCC(CCCc2cccnc2)CCC(=O)O)cc1 (stereo unspecified) |
| 230 nM | O=C(O)CCC(CCCCNS(=O)(=O)c1ccc(C(F)(F)F)cc1)CCCc1cccnc1 (stereo unspecified) |
| 15 nM | O=C(O)COC(CCCCNS(=O)(=O)c1ccc(Cl)cc1)CCCc1cccnc1 (stereo unspecified) |
| 220 nM | COc1ccc(S(=O)(=O)NCCCCC(CCCc2cccnc2)CCC(=O)O)cc1 (stereo unspecified) |

What follows are compounds tested against T1, Thromboxane-A synthase (Homo sapiens, UniProt P24557) (assay: In vitro inhibition of Thromboxane A2 synthase). Settings: not given.
T1 sequence (P24557 whole entry): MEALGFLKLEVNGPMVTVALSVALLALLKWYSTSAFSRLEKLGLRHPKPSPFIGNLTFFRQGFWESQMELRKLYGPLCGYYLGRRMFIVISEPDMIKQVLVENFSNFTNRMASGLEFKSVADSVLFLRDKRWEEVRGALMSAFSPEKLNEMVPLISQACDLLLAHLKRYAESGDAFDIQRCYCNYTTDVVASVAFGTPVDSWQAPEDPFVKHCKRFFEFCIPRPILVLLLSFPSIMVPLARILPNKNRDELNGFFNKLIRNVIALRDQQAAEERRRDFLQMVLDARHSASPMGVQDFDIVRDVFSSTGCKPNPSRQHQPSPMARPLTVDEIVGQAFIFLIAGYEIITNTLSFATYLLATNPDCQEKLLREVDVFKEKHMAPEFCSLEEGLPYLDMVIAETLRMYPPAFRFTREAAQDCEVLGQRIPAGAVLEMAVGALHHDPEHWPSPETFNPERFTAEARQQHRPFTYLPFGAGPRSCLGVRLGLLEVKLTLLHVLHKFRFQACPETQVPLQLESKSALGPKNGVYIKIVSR

| IC50 | Compound |
| --- | --- |
| 10 nM | O=C(O)/C=C/C(CCCCNS(=O)(=O)c1ccc(Cl)cc1)CCCc1cccnc1 (stereo unspecified) |
| 70 nM | O=S(=O)(NCCCCC(CCCO)CCCc1cccnc1)c1ccc(Cl)cc1 (stereo unspecified) |
| 60 nM | NC(=O)CCC(CCCCNS(=O)(=O)c1ccc(Cl)cc1)CCCc1cccnc1 (stereo unspecified) |
| 1.5 nM | O=C(O)CCC(CCCCNS(=O)(=O)c1ccc2ccccc2c1)CCCc1cccnc1 (stereo unspecified) |
| 1 nM | O=C(O)CCC(CCCCNS(=O)(=O)c1ccc(F)cc1)CCCc1cccnc1 (stereo unspecified) |
| 90 nM | O=C(O)C(CCCCNS(=O)(=O)c1ccc(Cl)cc1)CCCc1cccnc1 (stereo unspecified) |
| 1 nM | Cc1ccncc1CCCC(CCCCNS(=O)(=O)c1ccc(Cl)cc1)CCC(=O)O (stereo unspecified) |
| 4 nM | [N-]=[N+]=Nc1ccc(S(=O)(=O)NCCCCC(CCCc2cccnc2)CCC(=O)O)cc1 (stereo unspecified) |
| 4 nM | CS(=O)(=O)c1ccc(S(=O)(=O)NCCCCC(CCCc2cccnc2)CCC(=O)O)cc1 (stereo unspecified) |
| 2 nM | O=C(O)CCC(CCCCNS(=O)(=O)c1ccc(C(F)(F)F)cc1)CCCc1cccnc1 (stereo unspecified) |
| 18 nM | O=C(O)COC(CCCCNS(=O)(=O)c1ccc(Cl)cc1)CCCc1cccnc1 (stereo unspecified) |
| 3 nM | COc1ccc(S(=O)(=O)NCCCCC(CCCc2cccnc2)CCC(=O)O)cc1 (stereo unspecified) |
